Measurements: PubChem BioAssay
Active and inactive are the calls of the source.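 The calls were made as follows, unless noted: active = viability at or below 30% in both replicate assays; inconclusive = viability at or below 30% in just one of the two assays; inactive = the rest.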

Assays:
[1] = reducers of endogenous Her2 protein level, primary screen, SKBR3 breast tumor cells, AlphaScreen, ATP viability (AID 461;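 active = Her2 level under about 52% in both replicate screens, with viability over 70% of control, limit read from the data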;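 as to Her2 level: lower value means less Her2 protein in the cells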;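 as to viability: percent of carrier control wells set as 100% viability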); details: 18-24 h, measured here: SKBR3 viability, ATP luminescence, at 10 µM
[2] = molecular target: Receptor tyrosine-protein kinase erbB-2 (Homo sapiens) (UniProt P04626); experiment: as above; details: 18-24 h, at 10 µM, stronger effect = lower value
[3] = SK-BR-3 cell growth inhibitors, pilot screen, 24 h, human (AID 572;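 active = viability at or below 10% of carrier control in both of two separate runs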;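 also: compound exposure lasted between 18 and 24 h rather than exactly 24 h; 100% = carrier-treated control wells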); details: SK-BR-3 viability, CellTiter-Glo luminescence, at 10 µM, stronger effect = lower value
[4] = HUVEC growth inhibition – cell-based, human, primary screen (AID 575); details: HUVEC proliferation, CellTiter-Glo luminescence, 72 h; at 10 µM; stronger effect = lower value;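 also: 100% = median of untreated cell wells with 0.1% DMSO on each plate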
Method in brief: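 Test system: primary human umbilical vein endothelial cells; medium: endothelial basal medium with 2% FBS plus growth supplements; dosing: 10 µM compound only; times: 72 h treatment at 37 °C; signal: CTG luminescence; read-out: % viability relative to median vehicle-well signal on each plate; control set: vehicle and MePR control wells; plate: 384-well, collagen-coated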

[5] = growth inhibitors of H69AR lung tumor, primary screen, human, duplicate replicates (AID 580;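 active = viability at or under a set limit in both replicates, limit being median viability minus 3 SD, cut at about 48% in these data, passing the limit was not always enough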;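 also: 100% = mean luminescence of untreated wells and 0% = no signal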); details: H69AR lung tumor cells viability, ATP luminescence, 72 h; at 10 µM; stronger effect = lower value
[6] = reversal of MRP1-mediated doxorubicin resistance, pilot screen, H69AR cells, doxorubicin co-treatment (AID 601;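 active = viability loss from added drug above about 55%, and viability with drug at most 40%, in both replicates, limit read from the data, passing the limit was not always enough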); details: CellTiter-Glo, 72 h, at 10 µM; for differential viability (reversal): stronger effect = higher value
[7] = 384-well plate pilot, post-Golgi transport modulator project, inhibition of yeast transport mutant growth (AID 636; in the data active = inhibition above about 31%); details: absorbance 615 nm, about 18 h, stronger effect = higher value
[8] = growth suppression of yeast trafficking mutant, preliminary HTS, modulators of trafficking downstream of Golgi apparatus project, 1536-format plate, OD 615 nm (AID 637; in the data active = inhibition above about 30%); details: yeast transport mutant growth, absorbance 615 nm, 18 h; stronger effect = higher value
[9] = H69AR cells + 2 uM doxorubicin, measured here: viability with 2 uM doxorubicin, stronger effect = lower value
[10] = H69AR cells, compound alone cytotoxicity

Receptor tyrosine-protein kinase erbB-2 (Homo sapiens), sequence (P04626 whole entry, looked up): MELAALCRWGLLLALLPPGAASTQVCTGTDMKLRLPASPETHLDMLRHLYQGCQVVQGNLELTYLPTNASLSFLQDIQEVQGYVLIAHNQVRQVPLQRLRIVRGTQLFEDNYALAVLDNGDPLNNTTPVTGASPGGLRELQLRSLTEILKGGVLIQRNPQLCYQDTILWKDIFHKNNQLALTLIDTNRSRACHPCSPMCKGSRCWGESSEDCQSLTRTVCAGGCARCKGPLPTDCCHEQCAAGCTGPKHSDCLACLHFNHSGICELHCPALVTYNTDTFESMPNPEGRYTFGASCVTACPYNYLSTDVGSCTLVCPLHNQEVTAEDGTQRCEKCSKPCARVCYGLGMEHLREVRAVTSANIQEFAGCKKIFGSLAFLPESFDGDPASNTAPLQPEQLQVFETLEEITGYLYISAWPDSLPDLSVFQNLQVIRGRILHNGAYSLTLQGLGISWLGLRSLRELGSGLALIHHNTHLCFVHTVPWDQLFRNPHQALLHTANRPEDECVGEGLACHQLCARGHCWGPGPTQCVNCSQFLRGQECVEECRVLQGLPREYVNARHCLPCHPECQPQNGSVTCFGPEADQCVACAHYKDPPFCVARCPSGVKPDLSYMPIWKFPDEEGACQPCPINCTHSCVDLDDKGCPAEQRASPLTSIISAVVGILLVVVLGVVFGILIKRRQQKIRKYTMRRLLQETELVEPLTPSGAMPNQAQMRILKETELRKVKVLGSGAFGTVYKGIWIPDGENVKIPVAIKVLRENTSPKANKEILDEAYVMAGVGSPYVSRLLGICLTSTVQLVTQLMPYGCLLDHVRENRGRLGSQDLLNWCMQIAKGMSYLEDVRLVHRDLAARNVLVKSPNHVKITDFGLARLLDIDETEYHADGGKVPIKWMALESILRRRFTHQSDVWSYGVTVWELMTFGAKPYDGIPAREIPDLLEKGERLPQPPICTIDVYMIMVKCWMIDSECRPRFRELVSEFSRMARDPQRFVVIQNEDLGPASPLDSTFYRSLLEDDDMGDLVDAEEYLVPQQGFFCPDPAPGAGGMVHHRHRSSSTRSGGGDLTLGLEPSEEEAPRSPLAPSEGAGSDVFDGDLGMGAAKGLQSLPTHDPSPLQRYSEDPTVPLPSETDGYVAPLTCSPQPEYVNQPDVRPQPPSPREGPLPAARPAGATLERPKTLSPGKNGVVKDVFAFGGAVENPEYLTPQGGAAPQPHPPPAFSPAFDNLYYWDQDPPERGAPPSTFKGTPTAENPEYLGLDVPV

SMILES	viability [1] [%]	Her2 level [2]	viability [3]	viability [4]	viability [5]	differential viability (reversal) ([6]; H69AR cells + 2 uM doxorubicin)	viability [6, 9] [%]	viability [6, 10] [%]	inhibition [7]	inhibition [8]
Cc1cc(C)cc(OCCCC(=O)O)c1	114	97% (inactive)	114% (inactive)	67.9% (inactive)	95.3% (inactive)	3.5% (inactive)	91.8	95.3	-5.6% (inactive)	-0.16% (inactive)
CN1/C(=C\C(=O)C(F)F)C(C)(C)c2ccccc21	90	100% (inactive)	90% (inactive)	99.5% (inactive)	107% (inactive)	19.5% (inactive)	87.4	107	-0.53% (inactive)	1.77% (inactive)
CCOC(=O)C1CCN(C(=O)CSc2cc(=O)n(CC)c3ccccc23)CC1	85	99.5% (inactive)	85% (inactive)	84% (inactive)	92.4% (inactive)	10.4% (inactive)	82	92.4	-0.39% (inactive)	-5.09% (inactive)
Cc1csc2nc(CSc3ccc(Cl)cc3)cn12	97.5	78% (inactive)	97.5% (inactive)	80.9% (inactive)	88.2% (inactive)	15.9% (inactive)	72.3	88.2	-5.87% (inactive)	3.77% (inactive)
CCn1c(=O)c(C(=O)NCCc2ccccc2)c(O)c2ccccc21	99	102% (inactive)	99% (inactive)	58.8% (inactive)	61.6% (inactive)	-26% (inactive)	87.6	61.6	-1.03% (inactive)	-5.17% (inactive)
CCOC(=O)N1CCN(C(=O)CSc2cc(C)nc3c(-c4ccccc4OC)c(C)nn23)CC1	79.5	90% (inactive)	79.5% (inactive)	94% (inactive)	73.3% (inactive)	48.5% (inactive)	24.8	73.3	-0.26% (inactive)	-1.43% (inactive)
CCN=C1SC(CC(=O)Nc2ccccc2)C(=O)N1CC (stereo not given)	98.5	91.5% (inactive)	98.5% (inactive)	122% (inactive)	105% (inactive)	10% (inactive)	94.9	105	-1.92% (inactive)	-1.33% (inactive)
C[C@H](NC(=O)Nc1cccc(C(F)(F)F)c1)C(=O)O	108	108% (inactive)	108% (inactive)	94.3% (inactive)	93.2% (inactive)	5.33% (inactive)	87.9	93.2	-3.07% (inactive)	1.61% (inactive)
COC(=O)Nc1sc2c(c1C(=O)N1CCOCC1)CCC(C)C2 (stereo not given)	89.5	88.5% (inactive)	89.5% (inactive)	79.7% (inactive)	93.9% (inactive)	-1.66% (inactive)	95.6	93.9	-2.89% (inactive)	26% (inactive)
COc1cccc(NC(=O)N2CCCC2C(=O)NC(C)C)c1 (stereo not given)	112	78% (inactive)	112% (inactive)	82.6% (inactive)	99.1% (inactive)	11.2% (inactive)	87.8	99.1	-5.07% (inactive)	9.51% (inactive)
O=c1ccc(S(=O)(=O)N2CCC(Cc3ccccc3)CC2)c[nH]1	86	80.5% (inactive)	86% (inactive)	111% (inactive)	95.3% (inactive)	8.51% (inactive)	86.8	95.3	0.13% (inactive)	-4.33% (inactive)
O=C(NCCc1c[nH]c2ccccc12)c1ccc(S(=O)(=O)NCc2ccco2)cc1	93.5	83.5% (inactive)	93.5% (inactive)	60.2% (inactive)	65.6% (inactive)	-11.9% (inactive)	77.5	65.6	-1.82% (inactive)	-5.4% (inactive)
COc1ccc2c(-c3cccnc3)cc(=O)[nH]c2c1	116	93.5% (inactive)	116% (inactive)	87.2% (inactive)	96% (inactive)	8.77% (inactive)	87.2	96	-6.4% (inactive)	4.43% (inactive)
O=C(O)CCNc1ccc2c(c1)OCCO2	97.5	86.5% (inactive)	97.5% (inactive)	109% (inactive)	86.9% (inactive)	7.24% (inactive)	79.6	86.9	-5.14% (inactive)	-2.67% (inactive)
COc1ccc(C)cc1NC(=O)COCC(=O)O	106	114% (inactive)	106% (inactive)	92.4% (inactive)	103% (inactive)	7.92% (inactive)	95.2	103	-6.89% (inactive)	-3.49% (inactive)
O=S(=O)(NC1CCCC1)c1ccccc1Cl	94.5	97% (inactive)	94.5% (inactive)	87.1% (inactive)	101% (inactive)	2.58% (inactive)	98.4	101	2.73% (inactive)	6.39% (inactive)
O=C1CC(Cc2ccccc2)C(=O)N1CCCn1ccnc1 (stereo not given)	101	102% (inactive)	101% (inactive)	103% (inactive)	92.2% (inactive)	8.18% (inactive)	84	92.2	-3.85% (inactive)	-0.5% (inactive)
COc1ccc(C)cc1S(=O)(=O)N(CC(=O)O)c1ccccc1	118	114% (inactive)	118% (inactive)	106% (inactive)	86.1% (inactive)	-11.2% (inactive)	97.2	86.1	-2.84% (inactive)	4.75% (inactive)
CC(=O)O[C@H]1CSC[C@H]1NC(=O)c1ccccc1	98.5	97% (inactive)	98.5% (inactive)	101% (inactive)	99.8% (inactive)	11% (inactive)	88.8	99.8	-2.13% (inactive)	-1.77% (inactive)
CC(C)CCNC(=O)NC(=O)CSc1nnc(COc2ccccc2Cl)o1	99	80.5% (inactive)	99% (inactive)	81% (inactive)	93% (inactive)	5.9% (inactive)	87.1	93	-2.24% (inactive)	-5.87% (inactive)
COc1ccc(Cn2c(-c3ccco3)nc3oc4ccccc4c(=O)c3c2=O)cc1	87.5	92.5% (inactive)	87.5% (inactive)	101% (inactive)	98.2% (inactive)	14.2% (inactive)	84	98.2	-0.67% (inactive)	6.45% (inactive)
COc1ccc(/C(O)=C2/C(=O)C(=O)N(CCCN(C)C)C2c2ccc(Cl)cc2)cc1OC (stereo not given)	101	97.5% (inactive)	101% (inactive)	103% (inactive)	103% (inactive)	-1.86% (inactive)	105	103	0.4% (inactive)	-3.39% (inactive)
C=Cn1nc(C)c2ccccc2c1=O	112	117% (inactive)	112% (inactive)	105% (inactive)	90.1% (inactive)	4.88% (inactive)	85.2	90.1	-3.33% (inactive)	-7.83% (inactive)
CCSc1oc(-c2cccs2)nc1S(=O)(=O)c1ccccc1	93.5	104% (inactive)	93.5% (inactive)	59.9% (inactive)	82% (inactive)	5.72% (inactive)	76.3	82	-5.33% (inactive)	1.83% (inactive)
O=C(CCS(=O)(=O)c1cccc2nsnc12)N1CCN(Cc2ccc3c(c2)OCO3)CC1	90.5	99% (inactive)	90.5% (inactive)	92.7% (inactive)	94.4% (inactive)	-9.25% (inactive)	104	94.4	-6.71% (inactive)	-5.87% (inactive)
CC(=O)N1CCc2cc(S(=O)(=O)CCC(=O)N3CCN(c4ccccn4)CC3)ccc21	91.5	98% (inactive)	91.5% (inactive)	105% (inactive)	98% (inactive)	6.38% (inactive)	91.6	98	4.67% (inactive)	12% (inactive)
CCCCCc1c(C)nc(N2CCc3ccccc32)[nH]c1=O	92.5	90% (inactive)	92.5% (inactive)	57.4% (inactive)	94.6% (inactive)	-0.605% (inactive)	95.2	94.6	-0.68% (inactive)	3.17% (inactive)
CCOC(=O)c1cccc(NC(=O)CSc2nc3ccccc3c(=O)n2CC)c1	87	79% (inactive)	87% (inactive)	65% (inactive)	71.1% (inactive)	4.1% (inactive)	67	71.1	-3.95% (inactive)	0.48% (inactive)
COc1ccc(-c2cc(C(=O)Nc3ccc(C)cc3)no2)cc1	121	114% (inactive)	121% (inactive)	109% (inactive)	99.1% (inactive)	9.35% (inactive)	89.7	99.1	-3.11% (inactive)	41% (active)
